Measurements: ChEMBL document CHEMBL5154713, “Illuminating a Dark Kinase: Structure-Guided Design, Synthesis, and Evaluation of a Potent Nek1 Inhibitor and Its Effects on the Embryonic Zebrafish Pronephros” (J Med Chem, 2022)

Columns and labels:
[1] = target: Eukaryotic elongation factor 2 kinase (Homo sapiens) (UniProt O00418); experiment: Inhibition of human eEF-2K (2 to end residues) assessed as residual activity at 1 uM using RKKFGESEKTKTKEFL as substrate incubated for 40 mins in presence of [gamma 33P]-ATP by radiometric scintillation counting assay relative to control
Method in brief: (§1)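 Commercial radiometric panel of 50 kinases. Each recombinant human kinase was tested at a single compound concentration of 1 μM. ATP was set within 15 μM of the apparent Km for ATP for each kinase. Residual activity is relative to control and is the mean of two independent experiments.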

[2] = target: MAP kinase-activated protein kinase 2 (Homo sapiens) (UniProt P49137); experiment: Inhibition of recombinant human MAPKAPK2 (46 to end residues) assessed as residual activity at 1 uM using KKLNRTLSVA as substrate incubated for 40 mins in presence of [gamma-33P]-ATP by radiometric scintillation counting method relative to control; method in brief: as §1
[3] = target: T1, Serine/threonine-protein kinase Nek1 (Homo sapiens, UniProt Q96PY6); experiment: Inhibition of human recombinant NEK1 (1 to 505 residues) using ULight-p70 S6K peptide as substrate incubated for 30 mins by LANCE Ultra TR-FRET assay
T1 sequence (Q96PY6 whole entry): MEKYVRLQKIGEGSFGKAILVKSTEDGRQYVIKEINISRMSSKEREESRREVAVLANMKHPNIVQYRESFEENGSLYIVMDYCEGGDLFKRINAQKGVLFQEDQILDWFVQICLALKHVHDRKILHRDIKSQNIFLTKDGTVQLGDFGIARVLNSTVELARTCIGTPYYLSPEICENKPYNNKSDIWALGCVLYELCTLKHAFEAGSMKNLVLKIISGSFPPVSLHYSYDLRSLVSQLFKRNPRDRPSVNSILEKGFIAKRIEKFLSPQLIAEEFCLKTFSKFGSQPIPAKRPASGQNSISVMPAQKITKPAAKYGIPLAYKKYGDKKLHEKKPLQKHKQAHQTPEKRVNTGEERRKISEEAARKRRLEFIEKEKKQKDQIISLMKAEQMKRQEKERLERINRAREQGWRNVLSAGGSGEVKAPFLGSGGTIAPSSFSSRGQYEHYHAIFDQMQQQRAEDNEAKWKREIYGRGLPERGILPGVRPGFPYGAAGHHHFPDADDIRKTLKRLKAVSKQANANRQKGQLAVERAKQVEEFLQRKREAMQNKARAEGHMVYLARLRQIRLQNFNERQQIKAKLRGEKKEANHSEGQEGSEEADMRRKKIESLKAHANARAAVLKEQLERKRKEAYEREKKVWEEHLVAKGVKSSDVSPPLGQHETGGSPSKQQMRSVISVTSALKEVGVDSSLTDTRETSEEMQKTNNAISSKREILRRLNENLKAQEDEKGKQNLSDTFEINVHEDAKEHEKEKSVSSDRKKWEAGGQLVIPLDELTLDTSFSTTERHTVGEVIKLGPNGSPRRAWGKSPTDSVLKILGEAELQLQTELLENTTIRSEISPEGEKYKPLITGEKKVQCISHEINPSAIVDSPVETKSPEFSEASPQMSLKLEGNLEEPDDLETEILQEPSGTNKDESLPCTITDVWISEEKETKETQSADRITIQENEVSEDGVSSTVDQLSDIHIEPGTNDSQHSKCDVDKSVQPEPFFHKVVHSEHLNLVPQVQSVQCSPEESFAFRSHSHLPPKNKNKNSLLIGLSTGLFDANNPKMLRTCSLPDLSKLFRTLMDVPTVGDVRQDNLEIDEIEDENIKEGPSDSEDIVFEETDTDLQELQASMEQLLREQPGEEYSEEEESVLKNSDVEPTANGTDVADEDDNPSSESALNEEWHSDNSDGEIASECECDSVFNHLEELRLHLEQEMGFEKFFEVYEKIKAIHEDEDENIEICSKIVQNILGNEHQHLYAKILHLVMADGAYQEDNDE
Method in brief: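 Recombinant human Nek1 (1−505, 0.02 nM) in 50 mM HEPES pH 7.5, 1 mM EGTA, 10 mM MgCl2, 0.2 mM DTT, 0.01% Tween20, with 50 nM ULight-p70 S6K peptide and 60 μM ATP, 30 min at 22 °C. Stopped with EDTA plus Eu anti-phospho antibody, 1 h signal development. Ten half-log concentrations from 30 μM (10 μM for some) to 1 nM. Mean of two experiments.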

[4] = target: Serine/threonine-protein kinase 4 (Homo sapiens) (UniProt Q13043); experiment: Inhibition of human full length recombinant MST1 assessed as residual activity at 1 uM using KKSRGDYMTMQIG as substrate incubated for 40 mins in presence of [gamma 33P]-ATP by radiometric scintillation counting assay relative to control; method in brief: as §1
Chain of Serine/threonine-protein kinase 4 (Homo sapiens) (Q13043 whole entry, canonical isoform): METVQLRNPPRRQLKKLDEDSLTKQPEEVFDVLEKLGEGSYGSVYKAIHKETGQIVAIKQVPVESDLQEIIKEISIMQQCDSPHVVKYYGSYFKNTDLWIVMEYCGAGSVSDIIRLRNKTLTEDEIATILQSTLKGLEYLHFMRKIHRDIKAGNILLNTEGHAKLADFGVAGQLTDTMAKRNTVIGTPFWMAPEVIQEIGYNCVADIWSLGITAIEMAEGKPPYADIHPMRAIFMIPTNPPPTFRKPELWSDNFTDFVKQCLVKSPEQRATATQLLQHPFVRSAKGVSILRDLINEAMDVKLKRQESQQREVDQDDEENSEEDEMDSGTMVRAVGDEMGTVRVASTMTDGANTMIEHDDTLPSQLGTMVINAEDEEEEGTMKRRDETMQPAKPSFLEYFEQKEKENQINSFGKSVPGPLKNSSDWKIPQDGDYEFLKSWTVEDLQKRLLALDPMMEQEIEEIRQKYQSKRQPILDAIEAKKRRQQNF

[5] = target: Phosphatidylinositol 4,5-bisphosphate 3-kinase catalytic subunit gamma isoform (Homo sapiens) (UniProt P48736); experiment: Inhibition of human full length PI3Kgamma assessed as residual activity at 1 uM using phosphatidylinositol-4, 5-bisphosphate as substrate incubated for 40 mins in presence of ATP by HTRF assay relative to control
Chain of Phosphatidylinositol 4,5-bisphosphate 3-kinase catalytic subunit gamma isoform (Homo sapiens) (P48736 whole entry, looked up, canonical isoform): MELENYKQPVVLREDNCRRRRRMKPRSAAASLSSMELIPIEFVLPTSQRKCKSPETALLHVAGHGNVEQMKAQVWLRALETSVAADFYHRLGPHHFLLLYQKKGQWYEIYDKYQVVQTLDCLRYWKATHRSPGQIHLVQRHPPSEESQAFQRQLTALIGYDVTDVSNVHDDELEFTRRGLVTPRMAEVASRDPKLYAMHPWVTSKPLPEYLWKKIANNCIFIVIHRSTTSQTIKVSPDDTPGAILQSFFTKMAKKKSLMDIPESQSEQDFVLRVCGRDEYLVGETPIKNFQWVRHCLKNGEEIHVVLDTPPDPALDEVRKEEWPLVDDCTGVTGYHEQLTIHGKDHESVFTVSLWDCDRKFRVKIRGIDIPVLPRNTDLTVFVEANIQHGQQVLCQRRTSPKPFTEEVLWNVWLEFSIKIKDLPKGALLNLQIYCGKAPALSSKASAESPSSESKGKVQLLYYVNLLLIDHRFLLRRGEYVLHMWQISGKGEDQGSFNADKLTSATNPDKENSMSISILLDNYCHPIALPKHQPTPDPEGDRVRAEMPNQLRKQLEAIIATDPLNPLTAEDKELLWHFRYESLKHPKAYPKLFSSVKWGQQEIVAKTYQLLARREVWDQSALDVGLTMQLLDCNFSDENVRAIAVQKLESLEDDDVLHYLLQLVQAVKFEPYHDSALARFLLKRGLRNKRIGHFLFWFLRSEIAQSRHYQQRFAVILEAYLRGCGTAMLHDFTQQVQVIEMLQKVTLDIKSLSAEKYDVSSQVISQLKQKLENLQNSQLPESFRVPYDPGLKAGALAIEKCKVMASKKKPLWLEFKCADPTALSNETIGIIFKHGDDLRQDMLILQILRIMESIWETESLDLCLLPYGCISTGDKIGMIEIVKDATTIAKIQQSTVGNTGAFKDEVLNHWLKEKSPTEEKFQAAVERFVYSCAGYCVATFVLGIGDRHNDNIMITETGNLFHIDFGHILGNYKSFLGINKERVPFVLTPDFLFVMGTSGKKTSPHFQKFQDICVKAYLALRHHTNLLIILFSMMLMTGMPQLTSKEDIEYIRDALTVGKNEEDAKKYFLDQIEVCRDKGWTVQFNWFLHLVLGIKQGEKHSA

[6] = target: Glycogen synthase kinase-3 beta (Homo sapiens) (UniProt P49841); experiment: Inhibition of human GSK3beta (2 to end residues) assessed as residual activity using YRRAAVPPSPSLSRHSSPHQS(p) EDEEE as substrate at 1 uM incubated for 40 mins in presence of [gamma 33P]-ATP by radiometric scintillation counting assay relative to control; method in brief: as §1
Chain of Glycogen synthase kinase-3 beta (Homo sapiens) (P49841 whole entry, looked up): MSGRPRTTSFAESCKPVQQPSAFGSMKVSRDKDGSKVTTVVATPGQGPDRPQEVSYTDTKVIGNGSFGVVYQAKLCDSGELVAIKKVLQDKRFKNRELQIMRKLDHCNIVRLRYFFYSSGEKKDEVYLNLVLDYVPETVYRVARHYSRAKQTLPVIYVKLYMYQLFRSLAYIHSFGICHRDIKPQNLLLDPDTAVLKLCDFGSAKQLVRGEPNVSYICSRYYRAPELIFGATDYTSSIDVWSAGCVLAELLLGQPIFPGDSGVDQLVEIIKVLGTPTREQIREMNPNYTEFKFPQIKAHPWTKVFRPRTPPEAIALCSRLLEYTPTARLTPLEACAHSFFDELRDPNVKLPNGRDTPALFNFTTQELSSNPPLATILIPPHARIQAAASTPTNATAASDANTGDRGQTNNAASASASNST

[7] = target: Calcium/calmodulin-dependent protein kinase kinase 2 (Homo sapiens) (UniProt Q96RR4); experiment: Inhibition of human full length CAMKK2 assessed as residual activity at 1 uM using calmodulin as substrate incubated for 40 mins in presence of [gamma 33P]-ATP by radiometric scintillation counting assay relative to control; method in brief: as §1
[8] = target: Tyrosine-protein kinase receptor TYRO3 (Homo sapiens) (UniProt Q06418); experiment: Inhibition of human RSE (451 to end residues) assessed as residual activity at 1 uM using KVEKIGEGTYGVVYK as substrate measured after 40 mins in presence of [gamma33P]ATP by radiometric scintillation counting method relative to control; method in brief: as §1
[9] = target: Serine-protein kinase ATM (Homo sapiens) (UniProt Q13315); experiment: Inhibition of human full length recombinant ATM assessed as residual activity at 1 uM using GST-cMyc-p53 as substrate incubated for 40 mins in presence of ATP by HTRF assay relative to control
Chain of Serine-protein kinase ATM (Homo sapiens) (Q13315 whole entry, canonical isoform): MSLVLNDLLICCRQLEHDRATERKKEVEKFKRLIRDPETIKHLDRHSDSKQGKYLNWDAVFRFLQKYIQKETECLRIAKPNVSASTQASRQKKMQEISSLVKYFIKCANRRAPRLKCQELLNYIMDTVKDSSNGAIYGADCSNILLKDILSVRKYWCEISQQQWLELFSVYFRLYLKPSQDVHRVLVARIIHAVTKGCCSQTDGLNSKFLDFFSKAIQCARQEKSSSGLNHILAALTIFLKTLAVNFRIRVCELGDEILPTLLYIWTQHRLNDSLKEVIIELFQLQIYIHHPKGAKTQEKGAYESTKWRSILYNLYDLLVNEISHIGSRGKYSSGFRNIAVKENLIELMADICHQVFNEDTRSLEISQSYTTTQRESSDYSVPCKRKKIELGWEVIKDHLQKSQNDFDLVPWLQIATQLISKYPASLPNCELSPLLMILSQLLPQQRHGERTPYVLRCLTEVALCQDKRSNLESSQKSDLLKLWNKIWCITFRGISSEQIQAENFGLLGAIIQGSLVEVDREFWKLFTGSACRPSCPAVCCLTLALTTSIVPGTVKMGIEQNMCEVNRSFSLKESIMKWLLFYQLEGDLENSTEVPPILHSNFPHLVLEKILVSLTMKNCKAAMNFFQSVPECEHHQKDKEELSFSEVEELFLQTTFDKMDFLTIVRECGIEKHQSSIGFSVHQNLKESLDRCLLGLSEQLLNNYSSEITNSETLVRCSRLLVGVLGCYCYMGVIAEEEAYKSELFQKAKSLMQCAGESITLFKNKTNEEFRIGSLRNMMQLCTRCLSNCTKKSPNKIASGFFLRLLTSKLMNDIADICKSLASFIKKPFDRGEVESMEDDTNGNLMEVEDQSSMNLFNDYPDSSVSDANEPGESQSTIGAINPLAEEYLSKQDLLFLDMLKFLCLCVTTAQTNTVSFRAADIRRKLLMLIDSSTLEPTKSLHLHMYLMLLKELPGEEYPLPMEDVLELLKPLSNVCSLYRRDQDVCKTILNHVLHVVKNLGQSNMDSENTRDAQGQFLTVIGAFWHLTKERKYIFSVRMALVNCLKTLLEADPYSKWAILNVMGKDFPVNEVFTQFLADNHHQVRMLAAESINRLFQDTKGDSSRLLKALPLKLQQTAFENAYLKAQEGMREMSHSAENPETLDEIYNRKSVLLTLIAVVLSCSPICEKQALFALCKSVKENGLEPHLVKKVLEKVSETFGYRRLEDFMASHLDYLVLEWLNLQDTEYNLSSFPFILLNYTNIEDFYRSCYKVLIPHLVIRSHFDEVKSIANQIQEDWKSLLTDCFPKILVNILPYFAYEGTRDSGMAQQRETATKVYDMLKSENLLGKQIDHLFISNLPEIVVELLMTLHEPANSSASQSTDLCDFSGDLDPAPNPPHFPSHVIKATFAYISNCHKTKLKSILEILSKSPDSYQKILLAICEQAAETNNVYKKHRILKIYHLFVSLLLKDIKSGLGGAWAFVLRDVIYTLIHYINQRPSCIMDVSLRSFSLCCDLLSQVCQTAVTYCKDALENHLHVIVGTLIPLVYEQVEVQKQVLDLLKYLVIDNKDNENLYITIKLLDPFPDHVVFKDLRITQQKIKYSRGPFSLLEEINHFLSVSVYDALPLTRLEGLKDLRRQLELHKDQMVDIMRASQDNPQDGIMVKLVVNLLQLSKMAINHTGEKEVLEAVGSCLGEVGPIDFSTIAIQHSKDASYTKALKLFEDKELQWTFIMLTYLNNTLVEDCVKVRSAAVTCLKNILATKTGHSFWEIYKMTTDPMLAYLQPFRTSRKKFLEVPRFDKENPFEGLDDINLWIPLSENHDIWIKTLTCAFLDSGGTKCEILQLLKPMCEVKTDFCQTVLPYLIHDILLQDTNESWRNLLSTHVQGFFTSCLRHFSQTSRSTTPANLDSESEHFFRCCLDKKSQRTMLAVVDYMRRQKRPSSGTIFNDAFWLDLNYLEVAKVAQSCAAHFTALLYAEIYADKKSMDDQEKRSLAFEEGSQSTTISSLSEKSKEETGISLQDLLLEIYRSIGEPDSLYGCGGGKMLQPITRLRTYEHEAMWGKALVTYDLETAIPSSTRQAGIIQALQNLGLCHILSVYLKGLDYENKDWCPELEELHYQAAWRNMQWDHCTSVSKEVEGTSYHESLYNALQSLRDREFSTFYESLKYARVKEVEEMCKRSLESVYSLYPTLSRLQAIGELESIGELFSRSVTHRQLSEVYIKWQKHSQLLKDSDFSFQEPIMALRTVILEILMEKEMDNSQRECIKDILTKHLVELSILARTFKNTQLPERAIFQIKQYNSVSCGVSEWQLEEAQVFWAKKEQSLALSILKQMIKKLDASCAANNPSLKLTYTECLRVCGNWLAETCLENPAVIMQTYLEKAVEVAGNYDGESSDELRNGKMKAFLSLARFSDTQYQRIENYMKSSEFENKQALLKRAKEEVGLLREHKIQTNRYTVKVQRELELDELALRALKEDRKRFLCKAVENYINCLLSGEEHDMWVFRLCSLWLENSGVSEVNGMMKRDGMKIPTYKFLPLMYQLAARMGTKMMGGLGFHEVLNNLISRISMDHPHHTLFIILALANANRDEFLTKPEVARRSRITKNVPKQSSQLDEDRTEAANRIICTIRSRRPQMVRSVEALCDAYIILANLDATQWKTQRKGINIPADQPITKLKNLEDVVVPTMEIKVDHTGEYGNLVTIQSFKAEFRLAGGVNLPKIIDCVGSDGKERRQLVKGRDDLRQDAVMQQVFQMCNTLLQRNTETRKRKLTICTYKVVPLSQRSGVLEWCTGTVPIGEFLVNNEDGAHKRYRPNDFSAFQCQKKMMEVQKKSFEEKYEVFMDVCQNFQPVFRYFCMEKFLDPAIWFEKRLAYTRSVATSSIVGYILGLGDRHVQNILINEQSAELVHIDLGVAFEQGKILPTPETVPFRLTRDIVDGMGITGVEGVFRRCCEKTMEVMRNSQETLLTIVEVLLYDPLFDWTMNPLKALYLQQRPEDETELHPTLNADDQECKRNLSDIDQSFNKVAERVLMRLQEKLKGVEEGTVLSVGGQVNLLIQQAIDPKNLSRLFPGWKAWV

[10] = target: Phosphatidylinositol 4,5-bisphosphate 3-kinase catalytic subunit alpha isoform (Homo sapiens) (UniProt P42336); experiment: Inhibition of human full length recombinant PI3Kalpha assessed as residual activity at 1 uM using phosphatidylinositol 4,5-bisphosphate as substrate incubated for 40 mins in presence of ATP by HTRF assay relative to control
[11] = Toxicity in wild-type Zebrafish embryos assessed as effect on body curvature at 0.05 to 30 uM measured upto 120 hrs; parameters: species or system Danio rerio; settings: in vivo, dose 0.05-30 µM
Method in brief: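 Wild-type embryos, 15 per group with intact chorions, dosed at 6 hpf with 0.05–30 μM final concentrations in E3, diluted from a DMSO stock. Survival checked every 24 h by heartbeat over 120 h, and phenotypes assessed visually. At least triplicate, 5 replicates at 30 μM.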

Compound: O=S(=O)(N[C@@H](CO)Cc1c[nH]c2ccccc12)c1ccc(-c2ccnc3[nH]ccc23)cc1
- Activity [1]: > 75%
- Activity [2]: > 75%
- IC50 [3]: 330 nM
- Activity [4]: > 75%
- Activity [5]: > 75%
- Activity [6]: > 75%
- Activity [7]: > 75%
- Activity [8]: > 75%
- Activity [9]: > 75%
- Activity [10]: > 75%
- Activity [11]: Non-Toxic
